Reference: ChEMBL document CHEMBL4732101, “Novel quinolone-based potent and selective HDAC6 inhibitors: Synthesis, molecular modeling studies and biological investigation” (Eur J Med Chem, 2021)

Key:
Histone deacetylase 1 = Histone deacetylase 1 (Homo sapiens, UniProt Q13547); assay: Inhibition of recombinant human C-terminal FLAG/His-tagged HDAC1 (1 to 482 residues) expressed in Sf9 insect cells using Z-(Ac)Lys-AMC as substrate measured after 90 mins by fluorescence assay
How it was run: (§1)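 Incubated with inhibitor in DMSO and fluorogenic substrate Z-(Ac)Lys-AMC (126 µM, as added) for 90 min at 37 °C. Stopped with trichostatin A plus trypsin for 30 min at 37 °C; fluorescence read at ex 390/em 460 nm.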

[1] = target: T1, Protein deacetylase HDAC6 (Homo sapiens, UniProt Q9UBN7); assay: Inhibition of recombinant human full length N-terminal GST-tagged HDAC6 expressed in baculovirus infected Sf9 cells using Z-(Ac)Lys-AMC as substrate measured after 90 mins by fluorescence assay
T1 sequence (Q9UBN7 whole entry): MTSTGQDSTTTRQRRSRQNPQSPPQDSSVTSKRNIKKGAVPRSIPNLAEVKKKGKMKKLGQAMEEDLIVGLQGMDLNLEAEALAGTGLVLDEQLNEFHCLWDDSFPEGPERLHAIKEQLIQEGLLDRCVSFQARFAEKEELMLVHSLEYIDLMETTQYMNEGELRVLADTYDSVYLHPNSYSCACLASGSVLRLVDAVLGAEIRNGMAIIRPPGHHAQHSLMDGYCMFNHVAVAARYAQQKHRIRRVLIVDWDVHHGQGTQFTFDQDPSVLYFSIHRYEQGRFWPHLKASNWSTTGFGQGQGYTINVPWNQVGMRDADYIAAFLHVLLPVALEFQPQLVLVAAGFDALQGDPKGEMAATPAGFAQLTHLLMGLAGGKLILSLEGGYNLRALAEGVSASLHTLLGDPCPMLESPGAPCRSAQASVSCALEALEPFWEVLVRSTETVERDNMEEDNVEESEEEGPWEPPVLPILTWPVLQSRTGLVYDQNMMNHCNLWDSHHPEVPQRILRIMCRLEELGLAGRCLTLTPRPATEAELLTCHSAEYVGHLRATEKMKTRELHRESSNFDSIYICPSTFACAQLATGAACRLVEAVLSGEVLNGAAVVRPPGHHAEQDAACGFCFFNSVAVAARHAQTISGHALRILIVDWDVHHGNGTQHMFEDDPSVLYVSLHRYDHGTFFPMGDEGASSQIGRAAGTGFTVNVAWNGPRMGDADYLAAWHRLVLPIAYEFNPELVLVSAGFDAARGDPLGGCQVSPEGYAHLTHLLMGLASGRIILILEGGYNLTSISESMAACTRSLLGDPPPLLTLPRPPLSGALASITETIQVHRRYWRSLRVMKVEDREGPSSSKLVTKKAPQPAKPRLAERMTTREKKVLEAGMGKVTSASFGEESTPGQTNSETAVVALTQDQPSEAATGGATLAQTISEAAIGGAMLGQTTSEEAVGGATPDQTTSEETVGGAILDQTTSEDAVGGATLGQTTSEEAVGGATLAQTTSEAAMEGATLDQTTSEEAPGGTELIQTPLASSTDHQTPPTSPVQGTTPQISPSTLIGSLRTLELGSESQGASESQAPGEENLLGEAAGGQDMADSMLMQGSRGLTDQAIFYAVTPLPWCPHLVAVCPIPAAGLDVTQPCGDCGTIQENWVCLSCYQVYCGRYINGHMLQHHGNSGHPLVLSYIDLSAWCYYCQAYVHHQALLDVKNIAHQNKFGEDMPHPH

[2] = target: T2, HDAC1 (histone deacetylase 1) (Homo sapiens, UniProt Q13547); assay: Inhibition of recombinant human C-terminal FLAG/His-tagged HDAC1 (1 to 482 residues) expressed in Sf9 insect cells at 1 uM using Z-(Ac)Lys-AMC as substrate measured after 90 mins by fluorescence assay relative to control; conditions: probe Z-(Ac)Lys-AMC; how it was run: as §1
[3] = target: T2, HDAC1 (histone deacetylase 1); assay: Inhibition of recombinant human C-terminal FLAG/His-tagged HDAC1 (1 to 482 residues) expressed in Sf9 insect cells at 25 uM using Z-(Ac)Lys-AMC as substrate measured after 90 mins by fluorescence assay relative to control; conditions: probe Z-(Ac)Lys-AMC; how it was run: as §1
[4] = target: T2, HDAC1 (histone deacetylase 1); assay: Inhibition of recombinant human C-terminal FLAG/His-tagged HDAC1 (1 to 482 residues) expressed in Sf9 insect cells at 10 uM using Z-(Ac)Lys-AMC as substrate measured after 90 mins by fluorescence assay relative to control; conditions: probe Z-(Ac)Lys-AMC; how it was run: as §1
[5] = target: T2, HDAC1 (histone deacetylase 1); assay: Inhibition of recombinant human C-terminal FLAG/His-tagged HDAC1 (1 to 482 residues) expressed in Sf9 insect cells at 50 uM using Z-(Ac)Lys-AMC as substrate measured after 90 mins by fluorescence assay relative to control; conditions: probe Z-(Ac)Lys-AMC; how it was run: as §1

Histone deacetylase 1, sequence (Q13547 whole entry, the tested form may be a part): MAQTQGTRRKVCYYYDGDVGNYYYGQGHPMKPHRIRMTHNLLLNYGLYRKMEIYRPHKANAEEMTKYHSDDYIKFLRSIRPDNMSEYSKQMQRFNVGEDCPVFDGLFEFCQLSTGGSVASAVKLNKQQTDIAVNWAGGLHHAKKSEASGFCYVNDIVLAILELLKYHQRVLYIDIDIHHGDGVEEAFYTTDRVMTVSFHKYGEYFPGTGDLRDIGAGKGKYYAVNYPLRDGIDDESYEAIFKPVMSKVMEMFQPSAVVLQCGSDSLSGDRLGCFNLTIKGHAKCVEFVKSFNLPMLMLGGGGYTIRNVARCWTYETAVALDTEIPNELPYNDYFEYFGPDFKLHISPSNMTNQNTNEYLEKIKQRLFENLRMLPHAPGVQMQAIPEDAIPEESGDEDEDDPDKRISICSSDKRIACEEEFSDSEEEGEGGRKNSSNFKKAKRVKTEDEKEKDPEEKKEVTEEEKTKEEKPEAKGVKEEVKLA
T2 sequence (Q13547 whole entry, the tested form may be a part): as above

IC50 (Histone deacetylase 1) [nM] | IC50 [1] [nM] | inhibition at 1.5 h, 1 µM [2] [%] | inhibition at 1.5 h, 25 µM [3] [%] | inhibition at 1.5 h, 10 µM [4] [%] | inhibition at 1.5 h, 50 µM [5] [%] | Structure (SMILES)
5500 | 84.5 |  |  |  |  | O=C(NO)c1ccc(Cn2c(=O)c(OCc3ccccc3)c(-c3ccccc3)c3ccccc32)cc1
 | 519 | < 10 | 46 | 26 | 80 | Cn1c(=O)c(OCc2ccc(C(=O)NO)cc2)c(-c2ccccc2)c2ccccc21
2500 | 25.6 |  |  |  |  | O=C(NO)c1ccc(COc2c(-c3cccnc3)c3ccccc3n(Cc3ccccc3)c2=O)cc1
6100 | 82.3 |  |  |  |  | C#CCn1c(=O)c(OCc2ccc(C(=O)NO)cc2)c(-c2ccccc2)c2ccccc21
 | 296 | < 10 | 82 | 36 | 96 | O=C(NO)c1ccc(Cn2c(=O)c(O)c(-c3cccnc3)c3ccccc32)cc1
 | 176 | 17 | 93 | 76 | 97 | O=C(NO)c1ccc(COc2c(-c3ccccc3)c3ccccc3n(Cc3ccccc3)c2=O)cc1

Structure (SMILES) | IC50 (Histone deacetylase 1) [nM] | IC50 [1] [nM] | inhibition at 1.5 h, 1 µM [2] [%] | inhibition at 1.5 h, 25 µM [3] [%] | inhibition at 1.5 h, 10 µM [4] [%] | inhibition at 1.5 h, 50 µM [5] [%]
O=C(NO)c1ccc(COc2c(-c3ccccc3)c3ccccc3n(C3CCN(Cc4ccccc4)CC3)c2=O)cc1 |  | 870 | < 10 | 67 | 46 | 79
